pEC50, pIC50, pKi: −log10 of the molar value.
Assays:
[1] = target: T1, 5-hydroxytryptamine receptor 2A (Rattus norvegicus, UniProt P14842); experiment: The compound was tested for the binding affinity against 5-hydroxytryptamine 2A receptor using [3H]ketanserin as radioligand.
[2] = target: T2, 5-hydroxytryptamine receptor 1A (Rattus norvegicus, UniProt P19327); experiment: The compound was tested for the binding affinity against 5-hydroxytryptamine 1A receptor using [3H]8-OH-DPAT as radioligand.
T2 sequence (P19327 whole entry): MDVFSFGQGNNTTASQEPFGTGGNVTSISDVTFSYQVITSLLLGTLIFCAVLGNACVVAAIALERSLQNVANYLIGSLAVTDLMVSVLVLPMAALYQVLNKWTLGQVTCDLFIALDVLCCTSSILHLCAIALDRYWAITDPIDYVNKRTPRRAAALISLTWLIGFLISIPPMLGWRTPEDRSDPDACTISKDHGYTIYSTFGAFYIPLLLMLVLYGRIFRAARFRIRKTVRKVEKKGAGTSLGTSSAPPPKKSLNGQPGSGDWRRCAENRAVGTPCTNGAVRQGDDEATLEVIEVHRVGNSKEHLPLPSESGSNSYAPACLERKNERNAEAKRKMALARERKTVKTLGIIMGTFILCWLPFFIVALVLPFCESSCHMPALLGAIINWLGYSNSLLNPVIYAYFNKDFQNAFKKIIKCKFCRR

[3] = target: T3, 5-hydroxytryptamine receptor 2C (Rattus norvegicus, UniProt P08909); experiment: The compound was tested for the binding affinity against 5-hydroxytryptamine 2C receptor using [3H]Mesulergine as radioligand.
T3 sequence (P08909 whole entry): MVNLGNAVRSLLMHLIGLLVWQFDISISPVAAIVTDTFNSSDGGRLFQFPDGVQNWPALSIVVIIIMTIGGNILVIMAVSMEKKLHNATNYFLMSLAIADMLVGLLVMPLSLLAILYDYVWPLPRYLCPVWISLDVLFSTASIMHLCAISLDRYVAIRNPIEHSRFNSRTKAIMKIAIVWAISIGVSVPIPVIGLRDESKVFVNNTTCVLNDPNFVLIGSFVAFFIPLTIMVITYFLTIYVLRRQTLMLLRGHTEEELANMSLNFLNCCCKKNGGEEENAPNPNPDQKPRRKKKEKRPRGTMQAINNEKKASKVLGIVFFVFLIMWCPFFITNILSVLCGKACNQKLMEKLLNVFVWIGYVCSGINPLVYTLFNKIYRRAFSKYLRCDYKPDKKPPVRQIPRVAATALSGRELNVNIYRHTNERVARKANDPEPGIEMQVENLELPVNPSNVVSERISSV

[4] = target: T4, Serotonin 3 (5-HT3) receptor (Rattus norvegicus, UniProt P35563+Q9JJ16); experiment: The compound was tested for the binding affinity against 5-hydroxytryptamine 3 receptor using [3H]zacopride as radioligand.; assay type: protein-complex assay
T4 sequence (P35563 whole entry): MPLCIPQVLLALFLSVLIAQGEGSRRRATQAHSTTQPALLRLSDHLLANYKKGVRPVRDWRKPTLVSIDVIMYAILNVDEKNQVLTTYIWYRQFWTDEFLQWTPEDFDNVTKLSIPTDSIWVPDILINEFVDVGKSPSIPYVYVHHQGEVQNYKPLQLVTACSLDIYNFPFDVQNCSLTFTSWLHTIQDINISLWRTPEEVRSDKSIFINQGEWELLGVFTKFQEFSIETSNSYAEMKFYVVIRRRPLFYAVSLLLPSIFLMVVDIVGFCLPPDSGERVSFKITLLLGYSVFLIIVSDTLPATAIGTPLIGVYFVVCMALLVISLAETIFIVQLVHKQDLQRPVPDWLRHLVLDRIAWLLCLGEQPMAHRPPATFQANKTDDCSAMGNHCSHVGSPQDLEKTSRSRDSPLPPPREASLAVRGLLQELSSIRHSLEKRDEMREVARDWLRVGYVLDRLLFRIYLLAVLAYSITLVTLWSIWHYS
T4 sequence (Q9JJ16 whole entry): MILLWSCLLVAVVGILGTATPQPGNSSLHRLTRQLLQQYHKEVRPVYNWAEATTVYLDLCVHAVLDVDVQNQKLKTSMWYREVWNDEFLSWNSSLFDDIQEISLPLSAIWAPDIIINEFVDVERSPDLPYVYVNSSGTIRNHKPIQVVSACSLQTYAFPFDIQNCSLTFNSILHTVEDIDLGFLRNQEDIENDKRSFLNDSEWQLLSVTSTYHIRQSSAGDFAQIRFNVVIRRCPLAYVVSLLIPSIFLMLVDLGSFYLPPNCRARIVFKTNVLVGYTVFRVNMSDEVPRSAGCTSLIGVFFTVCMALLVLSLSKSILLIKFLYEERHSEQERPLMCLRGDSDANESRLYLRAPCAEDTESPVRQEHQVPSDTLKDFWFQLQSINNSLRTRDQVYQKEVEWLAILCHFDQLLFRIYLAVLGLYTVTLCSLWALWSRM

[5] = target: T4, Serotonin 3 (5-HT3) receptor; experiment: Binding affinity against 5-hydroxytryptamine 3 (5-HT3) receptor from rat cortical homogenate using [3H]zacopride as radioligand
Method in brief: (§1)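 Male rat cortices, stored at -80 °C, were homogenized in ice-cold 25 mM Tris HCl pH 7.4 and spun at 50000g. Membranes were preincubated 10 min at 37 °C, washed, and resuspended with 10 µM pargyline (10 mg tissue/sample). They were incubated with 0.4 nM (final) [3H]zacopride for 30 min at 25 °C, filtered through PEI-treated GF/B and counted. IC50 came from dose-inhibition curves, mean ± SEM of three determinations.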

[6] = target: T5, 5-hydroxytryptamine receptor 4 (Cavia porcellus, UniProt O70528); experiment: The compound was tested for the binding affinity against 5-hydroxytryptamine 4 receptor using [3H]GR-113808 as radioligand.
[7] = target: T6, 5-hydroxytryptamine receptor 1B (Rattus norvegicus, UniProt P28564); experiment: The compound was tested for the binding affinity against 5-hydroxytryptamine 1B receptor using [3H]5-HT as radioligand.
NG108-15 [8] = experiment: The compound was tested for efficacy against 5-Hydroxytryptamine 3 receptor by measuring [14C]guanidinium uptake on NG108-15 cells.; PA=Partial agonist; assay type: functional, cell-based; conditions: filed as partial agonist
Method in brief: (§2)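 NG108-15 cells, grown 2 days, were washed in HEPES saline pH 7.4. They were exposed 10 min at 37 °C to buffer (135 mM NaCl, 10 mM guanidinium) with […] [14C]guanidinium, 1 mM 5-HT, […] and/or 8 drug concentrations. Cells were washed in ice-cold choline buffer, dissolved in NaOH and counted by scintillation. Assays run in triplicate.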

[9] = target: Serotonin 3 (5-HT3) receptor; experiment: Effective concentration against 5-Hydroxytryptamine 3 receptor by measuring [14C]guanidinium uptake on NG108-15 cells.; assay type: functional, cell-based
NG108-15 [10] = experiment: The compound was tested for efficacy against 5-Hydroxytryptamine 3 receptor by measuring [14C]guanidinium uptake on NG108-15 cells.; A = Agonist; assay type: functional, cell-based; conditions: filed as agonist; method in brief: as §2
[11] = target: T4, Serotonin 3 (5-HT3) receptor; experiment: The compound was tested for binding affinity against 5-hydroxytryptamine 3 receptor from NG108-15 cells using [3H]zacopride as radioligand; assay type: cell-based
Method in brief: (§3)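 NG108-15 cells were grown in DMEM with 10% inactivated FCS plus HAT at 37 °C, 10% CO2, harvested by shaking and pelleted. About 420 000 cells/sample in 50 mM Tris HCl pH 7.5 with 25 mM NaCl were incubated with 0.4 nM (final) [3H]zacopride for 60 min at 25 °C, then filtered and counted. IC50 is mean ± SEM of three determinations.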

[12] = The compound was tested for brain to plasma partition in rat.; assay type: ADME, organism-based; conditions: brain and plasma, read-out: AUC ratio
Method in brief: (§4)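 Male CD-COBS rats (175-200 g) received hydrochloride salts in saline i.v. at 5 mg/kg and were killed 60, 120 and 180 min after dosing. Plasma and brain levels were measured by HPLC-UV (254 nm) after liquid-liquid or solid-phase extraction with an internal standard. The ratio is brain-to-plasma AUC_t, 2-3 rats per point.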

[13] = target: T4, Serotonin 3 (5-HT3) receptor; experiment: The compound was tested for binding affinity against 5-hydroxytryptamine 3 receptor from NG108-15 cells (using [3H]zacopride as radioligand); assay type: cell-based; method in brief: as §3
[14] = target: T3, 5-hydroxytryptamine receptor 2C; experiment: The compound was tested for the binding affinity against 5-hydroxytryptamine 2C receptor using [3H]mesulergine as radioligand
[15] = target: T6, 5-hydroxytryptamine receptor 1B; experiment: The compound was tested for the binding affinity against 5-hydroxytryptamine 1B receptor using [3H]5-HT as radioligand
[16] = target: T5, 5-hydroxytryptamine receptor 4; experiment: The compound was tested for the binding affinity against 5-hydroxytryptamine 4 receptor using [3H]GR-113808 as radioligand
Method in brief: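 Male guinea pig striatal membranes, washed and preincubated at 37 °C, were incubated with 0.1 nM (final) [3H]GR113808 for 30 min at 37 °C.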

[17] = The compound was tested for brain to plasma partition in rat; assay type: ADME, organism-based; conditions: brain and plasma, read-out: AUC ratio; method in brief: as §4
[18] = target: T1, 5-hydroxytryptamine receptor 2A; experiment: The compound was tested for the binding affinity against 5-hydroxytryptamine 2A receptor using [3H]ketanserin as radioligand
[19] = target: T4, Serotonin 3 (5-HT3) receptor; experiment: The compound was tested for the binding affinity against 5-hydroxytryptamine 3 receptor using [3H]zacopride as radioligand; assay type: protein-complex assay
NG108-15 [20] = experiment: The compound was tested for efficacy against 5-Hydroxytryptamine 3 receptor by measuring [14C]guanidinium uptake on NG108-15 cells; PA=Partial agonist; assay type: functional, cell-based; conditions: filed as partial agonist; method in brief: as §2
NG108-15 [21] = experiment: The compound was tested for efficacy against 5-Hydroxytryptamine 3 receptor by measuring [14C]guanidinium uptake on NG108-15 cells; A= agonist; assay type: functional, cell-based; conditions: filed as agonist; method in brief: as §2
[22] = target: T4, Serotonin 3 (5-HT3) receptor; experiment: The compound was tested for binding affinity against 5-hydroxytryptamine 3 receptor from rat cortical homogenate using [3H]zacopride as radioligand; not active; method in brief: as §1

T1 sequence (P14842 whole entry): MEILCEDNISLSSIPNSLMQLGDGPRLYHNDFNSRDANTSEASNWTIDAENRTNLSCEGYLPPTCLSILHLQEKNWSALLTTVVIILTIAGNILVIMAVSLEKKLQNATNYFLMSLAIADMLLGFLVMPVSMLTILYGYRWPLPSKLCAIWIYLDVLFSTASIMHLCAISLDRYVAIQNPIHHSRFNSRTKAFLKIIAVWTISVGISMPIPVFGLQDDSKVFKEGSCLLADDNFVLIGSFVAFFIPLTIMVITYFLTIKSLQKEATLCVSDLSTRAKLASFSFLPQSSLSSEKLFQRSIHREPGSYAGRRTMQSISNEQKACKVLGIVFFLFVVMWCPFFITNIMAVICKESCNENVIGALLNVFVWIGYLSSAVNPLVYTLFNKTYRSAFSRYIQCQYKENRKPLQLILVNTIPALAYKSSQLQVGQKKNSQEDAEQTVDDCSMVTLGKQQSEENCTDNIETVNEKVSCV
T5 sequence (O70528 whole entry): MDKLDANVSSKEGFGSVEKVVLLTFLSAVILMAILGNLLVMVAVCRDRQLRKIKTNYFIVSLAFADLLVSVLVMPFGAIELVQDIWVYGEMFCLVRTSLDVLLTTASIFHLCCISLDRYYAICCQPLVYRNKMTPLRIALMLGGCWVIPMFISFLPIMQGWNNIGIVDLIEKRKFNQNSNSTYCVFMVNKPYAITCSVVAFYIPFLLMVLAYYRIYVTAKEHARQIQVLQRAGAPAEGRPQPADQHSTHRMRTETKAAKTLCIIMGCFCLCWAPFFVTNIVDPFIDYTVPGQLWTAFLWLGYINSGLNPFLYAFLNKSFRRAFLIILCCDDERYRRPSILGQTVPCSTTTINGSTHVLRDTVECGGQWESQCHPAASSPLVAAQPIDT
T6 sequence (P28564 whole entry): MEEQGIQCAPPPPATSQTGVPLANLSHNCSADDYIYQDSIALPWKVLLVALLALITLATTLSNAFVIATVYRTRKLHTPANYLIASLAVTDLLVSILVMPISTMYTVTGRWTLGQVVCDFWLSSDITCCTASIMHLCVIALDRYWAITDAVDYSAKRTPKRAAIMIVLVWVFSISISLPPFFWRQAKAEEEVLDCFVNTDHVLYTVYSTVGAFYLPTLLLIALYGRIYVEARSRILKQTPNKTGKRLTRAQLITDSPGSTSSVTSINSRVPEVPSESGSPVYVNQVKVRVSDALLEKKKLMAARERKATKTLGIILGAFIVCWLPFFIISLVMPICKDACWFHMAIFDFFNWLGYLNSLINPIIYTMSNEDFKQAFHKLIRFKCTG

SMILES | pKi [1] | pKi [2] | pKi [3] | pKi [4] | pIC50 [5] | pKi [6] | pKi [7] | pEC50 [9] | further results
Cc1cccc2nc(N3CCNCC3)c3cccn3c12 | 6.00 | < 5.00 | 6.00 | 9.00 | 8.95 | < 5.00 | 6.60 | 8.02 | Efficacy (NG108-15 [8]): Partial agonist
Cc1ccc2c(c1)nc(N1CCN(C)CC1)c1cccn12 | – | – | – | – | 7.74 | – | – | 7.85 | Efficacy (NG108-15 [21]): Agonist
c1ccc(N2CCN(c3nc4ncccc4n4cccc34)CC2)cc1 | – | – | – | – | – | – | – | – | IC50 [22]: Not Active

More lines, main results first:

pKi [1] | pKi [2] | pKi [3] | pKi [4] | pIC50 [5] | pKi [6] | pKi [7] | pEC50 [9] | SMILES | further results
6.30 | – | < 5.00 | 9.10 | 9.10 | < 5.00 | 6.40 | 8.42 | Cc1cccc2nc(N3CCN(C)CC3)c3cccn3c12 | Efficacy (NG108-15 [10]): Agonist; pIC50 [11]: 9.59; Kp [12]: 9.5
– | 7.60 | – | – | – | – | – | 8.77 | CN1CCN(c2nc3ncccc3n3cccc23)CC1 | pIC50 [13]: 8.03; pKi [14]: 6.10; pKi [15]: 7.60; pKi [16]: < 5.00; Kp [17]: 4.9; pKi [18]: < 5.00; pKi [19]: 8.60; Efficacy (NG108-15 [20]): Partial agonist

From ChEMBL document CHEMBL1132449, “Pyrroloquinoxaline derivatives as high-affinity and selective 5-HT(3) receptor agonists: synthesis, further structure-activity relationships, and biological studies” (J Med Chem, 1999)
